According to ChEMBL document CHEMBL1150782, “Strong and selective inhibitors of hepatitis B virus replication among novel N4-hydroxy- and 5-methyl-beta-L-deoxycytidine analogues” (Antimicrob Agents Chemother, 2007):

Experiments:
[1] = Cytotoxicity against human HL60 cells after 3 days by MTT assay; assay type: cell-based; conditions: HL-60 cells
Method in brief: (§1)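 HL-60 cells in RPMI or HepG2 cells in DMEM, seeded at 50,000 per well. Exposed for 3 days to varying compound concentrations at 37°C under humidified 5% CO2. Growth read by MTT reduction to formazan. CC50 is the concentration inhibiting growth by 50%; mean ± SD of at least three independent experiments.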

[2] = Cytotoxicity against human HepG2 cells after 3 days by MTT assay; assay type: cell-based; method in brief: as §1
Hepatitis B virus [3] = assay: Antiviral activity against HBV in HepG2.2.15 cells assessed as decrease in extracellular viral DNA level at 0.1 uM by PCR; assay type: functional, organism-based; conditions: HepG2 2.2.15, TDE = time-dependent effect
Method in brief: (§2)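 HepG2.2.15 (HBV-transfected) cells, ~10^5 per well in DMEM with 10% FBS; compound added at various concentrations with daily medium changes. Supernatants taken at day 3, 6 or 9, cleared, proteinase K digested, and HBV DNA amplified by PCR with subgenomic primers. Products run on 1% agarose, ethidium stained and imaged, calibrated against cloned HBV genome dilutions. EC50 taken from dose-response curves as 50% reduction of medium HBV DNA.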

Hepatitis B virus [4] = assay: Antiviral activity against HBV in HepG2.2.15 cells assessed as decrease in extracellular viral DNA level by RT-PCR; assay type: functional, organism-based; conditions: HepG2 2.2.15; method in brief: as §2
Hepatitis B virus [5] = assay: Antiviral activity against HBV in HepG2.2.15 cells assessed as decrease in extracellular viral DNA level at 0.5 uM by PCR; assay type: functional, organism-based; conditions: HepG2 2.2.15, TDE = time-dependent effect; method in brief: as §2
[6] = Inhibition of HBV DNA polymerase; set-up: species or system Hepatitis B virus
Method in brief: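 Endogenous polymerase assay using HBV virions purified from untreated patient serum (>10^7 GE/ml) by ultracentrifugation and a sucrose step gradient. Incubated 1 h at 37°C; [3H]dCMP incorporation counted; IC50 from inhibition curves.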

[7] = Inhibition of duck HBV DNA polymerase; set-up: species or system Duck hepatitis B virus
[8] = Cytotoxicity against human CEM cells; assay type: cell-based; conditions: CCRF-CEM cells
Hepatitis B virus [9] = assay: Antiviral activity against HBV in HepG2.2.15 cells assessed as decrease in extracellular viral DNA level at 0.3 uM by PCR; assay type: functional, organism-based; conditions: HepG2 2.2.15, TDE = time-dependent effect; method in brief: as §2

Row | EC50 (Hepatitis B virus [4]) | IC50 [6] | Structure (SMILES) | CC50 at 72 h [1] | CC50 at 72 h [2] | also measured
1 | 5 µM |  | O=c1nc(NO)c(F)cn1[C@@H]1CS[C@H](CO)O1 | 770 µM | 855 µM | 
2 | 0.51 µM |  | O=c1nc(NO)ccn1[C@@H]1CS[C@H](CO)O1 | 1450 µM | 1320 µM | Activity (Hepatitis B virus [5]): tde
3 |  | 4 µM | Cc1cn([C@@H]2C[C@@H](O)[C@H](COP(=O)(O)OP(=O)(O)OP(=O)(O)O)O2)c(=O)nc1NO |  |  | 
4 | 0.9 µM |  | Cc1cn([C@@H]2C[C@@H](O)[C@H](CO)O2)c(=O)nc1N | > 2000 µM | > 2000 µM | 
5 |  | 1.9 µM | Cc1cn([C@@H]2C[C@@H](F)[C@H](COP(=O)(O)OP(=O)(O)OP(=O)(O)O)O2)c(=O)nc1N |  |  | 
6 |  | 0.9 µM | Cc1cn([C@@H]2C[C@@H](O)[C@H](COP(=O)(O)OP(=O)(O)OP(=O)(O)O)O2)c(=O)nc1N |  |  | 
7 |  | 0.3 µM | Nc1ccn([C@@H]2CS[C@H](COP(=O)(O)OP(=O)(O)OP(=O)(O)O)O2)c(=O)n1 [LAMIVUDINE TRIPHOSPHATE] |  |  | 
8 | 0.55 µM |  | O=c1nc(NO)ccn1[C@@H]1CC[C@H](CO)O1 | 1600 µM | 2250 µM | 
9 | 13 µM |  | Cc1cn([C@@H]2C[C@@H](N=[N+]=[N-])[C@H](CO)O2)c(=O)nc1N | 1900 µM | 1750 µM | 
10 | 5.04 µM |  | Cc1cn([C@@H]2C[C@@H](O)[C@H](CO)O2)c(=O)nc1NO | 600 µM | 490 µM | 

Second part, the compound before the results:

Row | Structure (SMILES) | EC50 (Hepatitis B virus [4]) | IC50 [6] | CC50 at 72 h [1] | CC50 at 72 h [2] | also measured
11 | O=c1nc(NO)ccn1[C@@H]1C=C[C@H](CO)O1 | 0.03 µM |  | 3500 µM | 2500 µM | Activity (Hepatitis B virus [3]): tde
12 | O=c1nc(NO)c(F)cn1[C@@H]1C[C@@H](O)[C@H](CO)O1 | 4.5 µM |  | 1370 µM | 920 µM | 
13 | Cc1cn([C@H]2C[C@H](O)[C@@H](CO)O2)c(=O)[nH]c1=O [DOXRIBTIMINE] | 0.3 µM |  | 1760 µM | 2100 µM | 
14 | [N-]=[N+]=N[C@@H]1C[C@@H](n2ccc(NO)nc2=O)O[C@H]1CO | 50 µM |  | 2000 µM | 1160 µM | 
15 | O=c1nc(NO)ccn1[C@@H]1C[C@@H](O)[C@H](COP(=O)(O)OP(=O)(O)OP(=O)(O)O)O1 |  | 6 µM |  |  | 
16 | Cc1cn([C@@H]2C[C@@H](F)[C@H](CO)O2)c(=O)nc1N | > 50 µM |  | 1650 µM | 1800 µM | 
17 | O=c1nc(NO)ccn1[C@@H]1CC(F)[C@H](CO)O1 (stereo partly specified) | 25 µM |  | 4400 µM | 820 µM | 
18 | Cc1cn([C@@H]2C=C[C@H](CO)O2)c(=O)nc1N | > 50 µM |  | 600 µM | 1400 µM | 
19 | O=c1nc(NO)ccn1[C@@H]1C[C@@H](O)[C@H](CO)O1 | 2.38 µM |  | 460 µM | 545 µM | 
20 | Nc1nc(=O)n([C@@H]2CS[C@H](CO)O2)cc1F [EMTRICITABINE] | 0.1 µM |  | 845 µM | 765 µM | 
21 | Cc1cn([C@@H]2C[C@@H](O)[C@H](COP(=O)(O)OP(=O)(O)OP(=O)(O)O)O2)c(=O)[nH]c1=O [TELBIVUDINE 5'TRIPHOSPHATE] |  | 0.46 µM |  |  | IC50 [7]: 1 µM
22 | Nc1ccn([C@@H]2C=C[C@H](CO)O2)c(=O)n1 |  |  |  |  | CC50 [8]: 20 µM
23 | Cc1cn([C@@H]2CC[C@H](COP(=O)(O)OP(=O)(O)OP(=O)(O)O)O2)c(=O)nc1N |  | 6.5 µM |  |  | 
24 | Cc1cn([C@@H]2C=C[C@H](COP(=O)(O)OP(=O)(O)OP(=O)(O)O)O2)c(=O)nc1N |  | 6.2 µM |  |  | 
25 | O=c1nc(NO)ccn1[C@@H]1C=C[C@H](COP(=O)(O)OP(=O)(O)OP(=O)(O)O)O1 |  | 0.21 µM |  |  | 
26 | Nc1ccn([C@@H]2CC[C@H](CO)O2)c(=O)n1 | 0.2 µM |  | 94 µM | 85 µM | CC50 [8]: 70 µM
27 | Cc1cn([C@@H]2CC[C@H](CO)O2)c(=O)nc1N | > 50 µM |  | 950 µM | 1550 µM | 
28 | O=c1nc(NO)ccn1[C@@H]1CC[C@H](COP(=O)(O)OP(=O)(O)OP(=O)(O)O)O1 |  | 0.99 µM |  |  | 
29 | Nc1ccn([C@@H]2CS[C@H](CO)O2)c(=O)n1 [LAMIVUDINE] | 0.1 µM |  | 1400 µM | 1200 µM | Activity (Hepatitis B virus [9]): tde
30 | Cc1cn([C@@H]2C[C@@H](N=[N+]=[N-])[C@H](COP(=O)(O)OP(=O)(O)OP(=O)(O)O)O2)c(=O)nc1N |  | 0.85 µM |  |  | 
